Measured values from ChEMBL document CHEMBL4431385, “Substituted tetracyclic indole core derivatives of HCV NS5A inhibitor MK-8742” (Bioorg Med Chem Lett, 2016).
Positions count from the first letter of the chain named.

What was measured:
[1] = tested on: T1, Nonstructural protein 5A (Hepatitis C virus), Q5L478 [Y93H]; assay: Inhibition of HCV GT1a NS5A Y93H mutant assessed as suppression of replicon RNA level by real-time PCR analysis; details: Hepatitis C virus subtype 1a
T1 sequence (whole entry): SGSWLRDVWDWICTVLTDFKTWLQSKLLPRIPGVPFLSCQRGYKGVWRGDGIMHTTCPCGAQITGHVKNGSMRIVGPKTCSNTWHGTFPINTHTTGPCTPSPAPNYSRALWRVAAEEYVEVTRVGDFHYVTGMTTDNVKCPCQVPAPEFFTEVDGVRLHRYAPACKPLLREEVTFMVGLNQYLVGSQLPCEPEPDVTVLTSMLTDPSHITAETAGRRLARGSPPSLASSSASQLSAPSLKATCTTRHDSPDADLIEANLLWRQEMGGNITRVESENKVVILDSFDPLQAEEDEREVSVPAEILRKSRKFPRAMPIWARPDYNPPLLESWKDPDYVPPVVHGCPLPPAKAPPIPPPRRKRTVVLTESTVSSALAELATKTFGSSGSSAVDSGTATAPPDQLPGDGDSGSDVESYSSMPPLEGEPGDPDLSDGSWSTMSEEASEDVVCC

[2] = tested on: Nonstructural protein 5A (Hepatitis C virus), Q5L478 [UNDEFINED MUTATION]; assay: Inhibition of HCV GT1a NS5A L31V mutant assessed as suppression of replicon RNA level by real-time PCR analysis; details: Hepatitis C virus subtype 1a
[3] = biological target: T2, Nonstructural protein 5A (Hepatitis C virus) (UniProt Q5L478); assay: Inhibition of HCV GT1a NS5A assessed as suppression of replicon RNA level by real-time PCR analysis; details: Hepatitis C virus subtype 1a
T2 sequence (whole entry): T1 sequence (whole entry) with H93Y

[4] = biological target: T2, Nonstructural protein 5A (Hepatitis C virus); assay: Inhibition of HCV GT3a NS5A assessed as suppression of replicon RNA level by real-time PCR analysis; details: Hepatitis C virus subtype 3a
[5] = biological target: T2, Nonstructural protein 5A (Hepatitis C virus); assay: Inhibition of HCV GT2b NS5A assessed as suppression of replicon RNA level by real-time PCR analysis; details: Hepatitis C virus subtype 2b
Outline: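 GT2b replicon, which carries the naturally occurring NS5A 31M resistance-associated variant; potency given as EC90 in nM.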

[6] = biological target: T2, Nonstructural protein 5A (Hepatitis C virus); assay: Inhibition of HCV GT1b NS5A assessed as suppression of replicon RNA level by real-time PCR analysis; details: Hepatitis C virus subtype 1b

Structure (SMILES)	EC90 [1] [nM]	EC90 [2] [nM]	EC90 [3] [nM]	EC90 [4] [nM]	EC90 [5] [nM]	EC90 [6] [nM]
COC(=O)N[C@H](C(=O)N1CCC[C@H]1c1ncc(-c2ccc3c(c2)OC(c2cc(Cl)cc(OC)c2)n2c-3cc3cc(-c4cnc([C@@H]5CCCN5C(=O)[C@@H](NC(=O)OC)C(C)C)[nH]4)ccc32)[nH]1)C(C)C (mixture of isomers)	15	0.2	0.03	0.8	202	–
COC(=O)N[C@H](C(=O)N1CCC[C@H]1c1ncc(-c2ccc3c(c2)OC(c2cc(OC)cc(OC)c2)n2c-3cc3cc(-c4cnc([C@@H]5CCCN5C(=O)[C@@H](NC(=O)OC)C(C)C)[nH]4)ccc32)[nH]1)C(C)C (some centres undefined)	8	0.3	0.004	0.08	11	–
COC(=O)N[C@H](C(=O)N1CCC[C@H]1c1ncc(-c2ccc3c(c2)cc2n3C(c3cccc(OC(F)F)c3)Oc3cc(-c4cnc([C@@H]5C[C@@H](F)CN5C(=O)[C@@H](NC(=O)OC)C(C)C)[nH]4)cc(F)c3-2)[nH]1)C(C)C (some centres undefined)	0.3	0.7	0.002	0.2	22	–
COC(=O)N[C@H](C(=O)N1CCC[C@H]1c1ncc(-c2cc(F)c3c(c2)OC(c2cc(OC)cc(OC)c2)n2c-3cc3cc(-c4cnc([C@@H]5CCCN5C(=O)[C@@H](NC(=O)OC)C(C)C)[nH]4)ccc32)[nH]1)C(C)C (some centres undefined)	3	0.1	0.004	0.06	0.6	–
COC(=O)N[C@H](C(=O)N1CCC[C@H]1c1ncc(-c2ccc3c(c2)cc2n3C(c3cccc(OC(C)C)c3)Oc3cc(-c4cnc([C@@H]5C[C@@H](F)CN5C(=O)[C@@H](NC(=O)OC)C(C)C)[nH]4)cc(F)c3-2)[nH]1)C(C)C (some centres undefined)	0.9	0.6	0.01	0.07	28	–
COC(=O)N[C@H](C(=O)N1CCC[C@H]1c1ncc(-c2ccc3c(c2)cc2n3C(c3cccc(OC(F)(F)F)c3)Oc3cc(-c4cnc([C@@H]5C[C@@H](F)CN5C(=O)[C@@H](NC(=O)OC)C(C)C)[nH]4)ccc3-2)[nH]1)C(C)C (some centres undefined)	1.7	1.8	0.02	–	48	–
CCOc1cccc(C2Oc3cc(-c4cnc([C@@H]5C[C@@H](F)CN5C(=O)[C@@H](NC(=O)OC)C(C)C)[nH]4)cc(F)c3-c3cc4cc(-c5cnc([C@@H]6CCCN6C(=O)[C@@H](NC(=O)OC)C(C)C)[nH]5)ccc4n32)c1 (some centres undefined)	0.4	–	0.01	0.1	17	–
COC(=O)N[C@H](C(=O)N1C[C@H](F)C[C@H]1c1ncc(-c2cc(F)c3c(c2)OC(c2ccc(OC(F)(F)F)cc2)n2c-3cc3cc(-c4cnc([C@@H]5C[C@@H](F)CN5C(=O)[C@@H](NC(=O)OC)C(C)C)[nH]4)ccc32)[nH]1)C(C)C (some centres undefined)	0.2	–	0.01	1	35	–
CCOc1cccc(C2Oc3cc(-c4cnc([C@@H]5CCCN5C(=O)[C@@H](NC(=O)OC)C(C)C)[nH]4)cc(F)c3-c3cc4cc(-c5cnc([C@@H]6CCCN6C(=O)[C@@H](NC(=O)OC)C(C)C)[nH]5)ccc4n32)c1 (some centres undefined)	2	0.2	0.01	0.02	8	–
COC(=O)N[C@H](C(=O)N1CCC[C@H]1c1ncc(-c2ccc3c(c2)OCn2c-3cc3c(F)c(-c4cnc([C@@H]5CCCN5C(=O)[C@@H](NC(=O)OC)C(C)C)[nH]4)ccc32)[nH]1)C(C)C	–	–	> 0.8	–	–	> 0.5
CCCCOc1cccc(C2Oc3cc(-c4cnc([C@@H]5C[C@@H](F)CN5C(=O)[C@@H](NC(=O)OC)C(C)C)[nH]4)cc(F)c3-c3cc4cc(-c5cnc([C@@H]6C[C@@H](F)CN6C(=O)[C@@H](NC(=O)OC)C(C)C)[nH]5)ccc4n32)c1 (some centres undefined)	0.1	4	–	–	126	0.008
CCOc1cccc(C2Oc3cc(-c4cnc([C@@H]5CCCN5C(=O)[C@@H](NC(=O)OC)C(C)C)[nH]4)ccc3-c3cc4cc(-c5cnc([C@@H]6CCCN6C(=O)[C@@H](NC(=O)OC)C(C)C)[nH]5)ccc4n32)c1 (some centres undefined)	16	0.9	0.02	0.2	22	–
COC(=O)N[C@H](C(=O)N1CCC[C@H]1c1ncc(-c2ccc3c(c2)OCn2c-3c(Cc3ccccc3)c3cc(-c4cnc([C@@H]5CCCN5C(=O)[C@@H](NC(=O)OC)C(C)C)[nH]4)ccc32)[nH]1)C(C)C	187	9	0.1	–	28	0.01
COC(=O)N[C@H](C(=O)N1CCC[C@H]1c1ncc(-c2ccc3c(c2)OC(c2ccc(OC)cc2)n2c-3cc3cc(-c4cnc([C@@H]5CCCN5C(=O)[C@@H](NC(=O)OC)C(C)C)[nH]4)ccc32)[nH]1)C(C)C (some centres undefined)	82	–	0.04	–	15	–
CCOc1cccc(C2Oc3cc(-c4cnc([C@@H]5C[C@@H](F)CN5C(=O)[C@@H](NC(=O)OC)C(C)C)[nH]4)cc(F)c3-c3cc4cc(-c5cnc([C@@H]6C[C@@H](F)CN6C(=O)[C@@H](NC(=O)OC)C(C)C)[nH]5)ccc4n32)c1 (some centres undefined)	0.2	3	0.01	0.6	69	–
COC(=O)N[C@H](C(=O)N1C[C@H](F)C[C@H]1c1ncc(-c2cc(F)c3c(c2)OC(c2cccc(OC(C)C)c2)n2c-3cc3cc(-c4cnc([C@@H]5C[C@@H](F)CN5C(=O)[C@@H](NC(=O)OC)C(C)C)[nH]4)ccc32)[nH]1)C(C)C (some centres undefined)	0.1	4	0.01	1	122	–
COC(=O)N[C@H](C(=O)N1CCC[C@H]1c1ncc(-c2cc(F)c3c(c2)OC(c2ccc(OC)cc2)n2c-3cc3cc(-c4cnc([C@@H]5CCCN5C(=O)[C@@H](NC(=O)OC)C(C)C)[nH]4)ccc32)[nH]1)C(C)C (some centres undefined)	3	0.2	0.01	–	5	–
COC(=O)N[C@H](C(=O)N1C[C@H](F)C[C@H]1c1ncc(-c2cc(F)c3c(c2)OC(c2cccc(O[C@@H]4CCOC4)c2)n2c-3cc3cc(-c4cnc([C@@H]5C[C@@H](F)CN5C(=O)[C@@H](NC(=O)OC)C(C)C)[nH]4)ccc32)[nH]1)C(C)C (mixture of isomers)	1	7	0.04	2	2	–
COC(=O)N[C@H](C(=O)N1CCC[C@H]1c1ncc(-c2ccc3c(c2)OC(c2cccc(OC(C)C)c2)n2c-3cc3cc(-c4cnc([C@@H]5CCCN5C(=O)[C@@H](NC(=O)OC)C(C)C)[nH]4)ccc32)[nH]1)C(C)C (some centres undefined)	34	0.5	0.01	0.08	145	–
COC(=O)N[C@H](C(=O)N1CCC[C@H]1c1ncc(-c2cc(F)c3c(c2)OC(c2cccc(OC(C)C)c2)n2c-3cc3cc(-c4cnc([C@@H]5CCCN5C(=O)[C@@H](NC(=O)OC)C(C)C)[nH]4)ccc32)[nH]1)C(C)C (some centres undefined)	6	0.2	0.01	0.05	18	–
COC(=O)N[C@H](C(=O)N1CCC[C@H]1c1ncc(-c2cc3c(c(C4CC4)c2)-c2cc4cc(-c5cnc([C@@H]6CCCN6C(=O)[C@@H](NC(=O)OC)C(C)C)[nH]5)ccc4n2CO3)[nH]1)C(C)C	890	0.7	0.7	74	454	–
COC(=O)N[C@H](C(=O)N1CCC[C@H]1c1ncc(-c2ccc3c(c2)cc2n3C(c3ccc(OC(F)(F)F)cc3)Oc3cc(-c4cnc([C@@H]5C[C@@H](F)CN5C(=O)[C@@H](NC(=O)OC)C(C)C)[nH]4)cc(F)c3-2)[nH]1)C(C)C (some centres undefined)	0.3	–	0.03	–	13	0.008
COC(=O)N[C@H](C(=O)N1CCC[C@H]1c1ncc(-c2cc3c(c(-c4ccccc4)c2)-c2cc4cc(-c5cnc([C@@H]6CCCN6C(=O)[C@@H](NC(=O)OC)C(C)C)[nH]5)ccc4n2CO3)[nH]1)C(C)C	250	1	1	47	108	–
